The list is not random: actives were taken first. Their share in the collection is about 3.5%.
SIAE primary – human SIAE inhibition, primary screen; Q9HAT2; SIAE FP-Rh probe binding, fluorescence polarization; inhibition, % at 9.66 µM; 370,000 tested, 0.69% active;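 active means inhibition above a cutoff: mean of compounds within the control limits plus 3 SD of those, cut at about 17% in these data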;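 further: 0% = plate median of compound wells and 100% = probe without SIAE protein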
PRMT1 inh – blocks human protein arginine methyltransferase 1 | Q99873 | recombinant PRMT1, activity-based probe fluorescence polarization | inhibition, % at 2.79 µM | 370,000 tested, 1.3% active | AID 652257;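 active means inhibition above about 21% made by adding two undisclosed values, limit read from the data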
mABHD4 FP – ABHD4 (mouse) inhibition, primary FP screen; purified mABHD4, FP-Rh probe fluorescence polarization; Q8VD66; AID 720543; inhibition, % at 8.92 µM; 370,000 tested, 0.54% active;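 active means inhibition exceeding the mean over every tested compound plus 3 SD, cut at about 30% in these data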;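 further: 0% = plate median of compound wells and 100% = S159A mutant with DMSO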
Target sequence (Q8VD66 whole entry, looked up): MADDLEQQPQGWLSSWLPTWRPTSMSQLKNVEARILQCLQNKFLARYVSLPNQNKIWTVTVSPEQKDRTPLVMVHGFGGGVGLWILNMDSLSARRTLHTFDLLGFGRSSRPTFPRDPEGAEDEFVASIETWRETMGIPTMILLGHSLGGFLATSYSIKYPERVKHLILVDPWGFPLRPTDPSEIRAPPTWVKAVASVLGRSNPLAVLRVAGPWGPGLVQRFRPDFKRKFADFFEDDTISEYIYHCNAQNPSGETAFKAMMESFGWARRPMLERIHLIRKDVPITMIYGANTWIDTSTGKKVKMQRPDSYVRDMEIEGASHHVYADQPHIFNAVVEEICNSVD
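assay system = mABHD4 protein | compound dosing = single nominal dose of 8.92 µM, 0.89% DMSO final | read-out basis = percent inhibition of probe binding, normalized to plate controls | schedule = Enzyme–compound pre-incubation 45 min, then probe 60 min, both 25 °C | detection = fluorescence polarization, excitation 525 nm, emission 598 nm, BODIPY TMR filters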
rCAG binder – binds r(CAG) RNA repeats. r(CAG) RNA repeat, TO-PRO-1 dye displacement fluorescence. inhibition, % at 3 µM. AID 651821. 370,000 tested, 1.3% active;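 active means inhibition above the plate cutoff, the mean of all test compounds on that plate plus 3 SD, cut at about 35% in these data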;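 further: 0% = DMSO alone and 100% = 100 µM mitoxantrone as full dye displacement; higher means more dye released from RNA so lower well fluorescence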
TCR CD3 inh – inhibitors of human TCR-CD3 interaction. TAMRA-labeled TCR probe fluorescence, biochemical. inhibition, % at 9.4 µM. 360,000 tested, 0.37% active. AID 651800; in the data active means inhibition above about 19%;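 further: recombinant mutant TCR 2C K166C tagged with TAMRA read by polarization; 0% = receptor in buffer alone and 100% = receptor with positive control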
HTRA1 inhibitor – blocks human HTRA1 serine peptidase; recombinant HTRA1, FP-rhodamine activity-based probe, fluorescence polarization; Q92743; AID 504803; 340,000 tested, 0.5% active; inhibition, % at 5.96 µM; in the data active means inhibition above about 36%;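 further: 0% = enzyme with DMSO and 100% = wells lacking enzyme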
* = called active by the depositor; . = not tested or not shown.

SMILES	SIAE primary	PRMT1 inh	mABHD4 FP	rCAG binder	TCR CD3 inh	HTRA1 inhibitor
Cn1cnc([N+](=O)[O-])c1S(=O)(=O)Oc1cccc2ccccc12	-2	23*	2	2	4	6
CCOC(=O)c1c(NC(=S)Nc2ccccc2)sc2c1CC(C)(C)SC2	-20	1	-10	34	-5	-81
O=C(CSc1nnc(-c2ccc(Cl)cc2)n1-c1ccccc1)NN=Cc1c[nH]c2ccccc12	11	-7	-6	13	.	.
CN(C)S(=O)(=O)c1cccc(C(=O)N/N=C\c2ccc(-c3ccccn3)cc2)c1	1	2	-3	2	.	.
C/C=C/C=C/C(=O)N1CC2(CC(c3cccc(NC(=O)CCCCC)c3)=NO2)C[C@H]1C(N)=O (stereo partly drawn)	-6	21*	-6	7	4	-4
O=[N+]([O-])c1cccc(/C=N/n2c(COc3ccccc3)n[nH]c2=S)c1	11	11	2	19	-4	-6
S=c1[nH]nc(COc2ccccc2)n1/N=C/c1ccccc1Cl	7	23*	-2	32	-11	-6
O=C(NCc1ccccc1)c1nc(S(=O)(=O)Cc2ccccc2)ncc1Cl	-9	23*	-2	-3	-3	3
Oc1c(C(c2ccccn2)N2CCC(Cc3ccccc3)CC2)cc(Cl)c2cccnc12 (stereo not drawn)	12	-6	14	1	3	.
CCCC(NC(=O)CCc1c(C)c2cc3c4c(oc3c(C)c2oc1=O)CCCC4)C(=O)O (stereo not drawn)	-5	-6	-8	36*	8	-8
Cn1ccnc1C(=O)O[C@@H]1CCC[C@@]2(C(=O)N(Cc3ccccc3)c3ccccc32)[C@H]1NC(=O)CCc1ccccc1	-5	-3	-1	4	.	.
CC(=O)C1=C(c2cccc([N+](=O)[O-])c2)N(C(C)=O)n2c(C)nnc2S1	-2	75*	-7	0	-1	0
COc1cccc(CNc2nc3cc(-c4ccccc4C)sc3c(=O)n2C)c1	-31	0	-46	7	0	.
CC(=O)c1c(N2CCOCC2)nc2ccc(Br)cc2c1-c1ccccc1	19*	1	3	-2	-5	.
COc1ccc(/C=C2\SC(=O)NC2=S)cc1OC	-2	47*	6	-1	-8	0
O=CN/C=C/c1cc(O)ccc1O	17	48*	19	11	6	11
Cc1ccc(N2C(=O)c3ccccc3C2C(=O)c2ccc(O)cc2O)cc1 (stereo not drawn)	4	24*	-2	20	7	-32
CCOc1ccc(NC(=O)Nc2nc3ccc(S(C)(=O)=O)cc3s2)cc1	16	0	2	39*	1	2
O=C(/C=C/c1ccccc1)NC(NC(=S)Nc1ccc(Cl)cc1)C(Cl)(Cl)Cl (stereo not drawn)	-47	-3	-51	14	26*	-40
CC(C)CC(=O)Nc1nc2ccc(S(C)(=O)=O)cc2s1	-4	23*	-14	0	-6	1
CC(=O)NC(NC(=S)Nc1ccc(S(N)(=O)=O)cc1)C(Cl)(Cl)Cl (stereo not drawn)	-5	-1	-6	3	-3	9
COc1cc(/C=C(\C#N)c2nc3ccccc3s2)cc([N+](=O)[O-])c1O	-29	2	21	33	-3	30
COc1ccc2c(c1)c(=O)oc1c(C)c(OC(C)C(=O)N[C@@H](Cc3c[nH]c4ccc(O)cc34)C(=O)O)ccc12 (stereo partly drawn)	-37	17	16	69*	8	-1
CCOC(=O)CC[C@@H]1CC[C@]2(CCCN(C(=O)c3ccc4ccccc4n3)C2)O1	1	8	3	-1	.	.
CN1CCN(NC(=O)CN2C(=O)/C(=C/c3c(Cl)cccc3Cl)SC2=S)CC1	-6	22*	-3	5	-11	-4
COc1ccccc1NS(=O)(=O)c1cc(NC(=O)c2sc3cc(Cl)ccc3c2Cl)ccc1C	-2	-5	-11	6	-6	4
O=C1CC(N2CCN(c3ccccc3Cl)CC2)C(=O)N1c1ccccc1 (stereo not drawn)	3	24*	0	-2	-1	-7
COC(=O)c1cc(-c2cccc(C#N)c2)c(=O)n2c1CCC2	0	4	-6	1	.	.
